Results from paper PMC10460140 (Angewandte Chemie (International ed. in English), 2023).
Entries after “also recorded” stand apart in the source; their conditions may differ. Where a SMILES comes first, the peptide text is derived from it. Bridges are numbered along the chain shown (N, C = ends). Roman numbers before positions name the chains, in order. Side-chain parts run from the residue outwards. [ ]: non-standard residue; d: D form. The star is where a group is joined. X1 = CN(C)c1ccc2c(-c3ccc(C(=O)*)cc3C(=O)[O-])c3ccc(=[N+](C)C)cc-3oc2c1; Biotin = O=C1N[C@H]2[C@H](CS[C@H]2CCCCC(=O)*)N1; PEG4 = NCCOCCOCCOCCOCCC(=O)O; Alloc = C=CCOC(=O)*; βAla = NCCC(=O)O

Assays:
recombinant mKlotho = test: Pull-down of recombinant mKlotho from CaSki cell lysate; type: binding, mouse
Method in brief: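 Recombinant mouse Klotho was spiked into lysate of CaSki cells (human cervical cancer line, minimal endogenous Klotho) at a final 100 nM. It was pulled down with biotinylated peptide. For self-competition, unlabeled peptide or scrambled control was added to the lysate. Klotho identity was checked against a KM2076 antibody pull-down by band size. Pull-down was quantified (n=2), with ANOVA.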

[1] = tested on: endogenous total hKlotho in HK-2 cells; test: Fluorescence microscopy imaging of fixed HK-2 cells; type: cell-based, human; settings: HK-2 cells transfected with KL siRNA, KB2-TAMRA 500 nM; n=5
Method in brief: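 HK-2 cells were left untransfected, mock-transfected, or transfected with a pooled KL siRNA using RNAiMAX. They were then co-treated with TAMRA-labelled peptide (500 nM) plus WGA Alexa Fluor 350 membrane stain and fixed after treatment. Imaging used ex/em 542/597 nm for TAMRA and 390/435 nm for WGA. Normalised integrated fluorescence was quantified (n=5), with ANOVA.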

[2] = tested on: Klotho-deficient CaSki cells; test: Fluorescence microscopy imaging of CaSki cells; type: cell-based, human; settings: KB2-TAMRA 500 nM, 5 min; fixation after treatment
HK-2 cells = test: Co-localization with nucleus dye DAPI in HK-2 cells; type: cell-based, human; settings: KB2-TAMRA 500 nM 5 min or antibody overnight, DAPI stain
Method in brief: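 HK-2 cells labelled with fluorescent peptide probe at 500 nM for 5 min, or with anti-Klotho antibody KM2076 (overnight incubation, then permeabilisation and secondary antibody). Nuclei stained with DAPI. Co-localisation of the DAPI signal with the probe or antibody signal was quantified as a Pearson correlation coefficient.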

MDM2 = test: Direct binding by BLI, MDM2; settings: KB2-Biotin immobilized on streptavidin tips; MDM2 7.8-1000 nM; n=2
12CA5 = test: Direct binding by BLI, 12CA5; settings: KB2-Biotin immobilized on streptavidin tips; 12CA5 7.8-1000 nM; n=2
endogenous hKlotho = test: Pull-down of endogenous hKlotho from HK-2 cell lysate; type: binding, human; settings: probe 200 nM; 300 μg total protein; 30 min room temperature; western blot; n=2

Compound: C=CCOC(=O)NCCCC[C@H](NC(=O)CCNC(=O)[C@H](CCCCNC(=O)[C@H](C)NC(=O)[C@H](CCCNC(=N)N)NC(=O)[C@H](C)NC(=O)[C@H](CCCNC(=N)N)NC(=O)[C@@H]1CCCN1C(=O)[C@H](CCCNC(=N)N)NC(=O)[C@@H](NC(=O)[C@@H](NC(=O)CNC(=O)[C@H](CC(C)C)NC(=O)[C@@H]1CCCN1C(=O)[C@H](CC(=O)O)NC(=O)[C@H](CO)NC(=O)[C@H](C)NC(=O)[C@H](CCSC)NC(=O)[C@@H]1CCCN1)C(C)C)C(C)C)NC(=O)[C@H](C)NC(=O)[C@H](CCCNC(=N)N)NC(=O)[C@H](C)NC(=O)[C@H](CCCNC(=N)N)NC(=O)[C@@H]1CCCN1C(=O)[C@H](CCCNC(=N)N)NC(=O)[C@@H](NC(=O)[C@@H](NC(=O)CNC(=O)[C@H](CC(C)C)NC(=O)[C@@H]1CCCN1C(=O)[C@H](CC(=O)O)NC(=O)[C@H](CO)NC(=O)[C@H](C)NC(=O)[C@H](CCSC)NC(=O)[C@@H]1CCCN1)C(C)C)C(C)C)C(N)=O [KB2] (I: H-PMASDPLGVVRPRARAK[βAla]K(Alloc)-NH2 / II: H-PMASDPLGVVRPRARA; amide I:17-II:C)
- competition of mKlotho pull-down by KB2-Biotin (recombinant mKlotho; unlabeled peptide pre-incubated 15 min in lysate before KB2-Biotin, n=2): competed off

Compound: CSCC[C@H](NC(=O)[C@@H]1CCCN1C(C)=O)C(=O)N[C@@H](C)C(=O)N[C@@H](CO)C(=O)N[C@@H](CC(=O)O)C(=O)N1CCC[C@H]1C(=O)N[C@@H](CC(C)C)C(=O)NCC(=O)N[C@H](C(=O)N[C@H](C(=O)N[C@@H](CCCNC(=N)N)C(=O)N1CCC[C@H]1C(=O)N[C@@H](CCCNC(=N)N)C(=O)N[C@@H](C)C(=O)N[C@@H](CCCNC(=N)N)C(=O)N[C@@H](C)C(=O)NCCCC[C@H](NC(=O)[C@H](C)NC(=O)[C@H](CCCNC(=N)N)NC(=O)[C@H](C)NC(=O)[C@H](CCCNC(=N)N)NC(=O)[C@@H]1CCCN1C(=O)[C@H](CCCNC(=N)N)NC(=O)[C@@H](NC(=O)[C@@H](NC(=O)CNC(=O)[C@H](CC(C)C)NC(=O)[C@@H]1CCCN1C(=O)[C@H](CC(=O)O)NC(=O)[C@H](CO)NC(=O)[C@H](C)NC(=O)[C@H](CCSC)NC(=O)[C@@H]1CCCN1C(C)=O)C(C)C)C(C)C)C(=O)NCCC(=O)N[C@@H](CCCCNC(=O)c1ccc(-c2c3ccc(=[N+](C)C)cc-3oc3cc(N(C)C)ccc23)c(C(=O)[O-])c1)C(N)=O)C(C)C)C(C)C [KB2-TAMRA] (I: Ac-PMASDPLGVVRPRARAK[βAla]K(X1)-NH2 / II: Ac-PMASDPLGVVRPRARA; amide I:17-II:C; N-terminus assumed)
- fluorescence after Klotho knock-down by KL siRNA [1]: reduced the fluorescence
- fluorescence intensity in CaSki cells relative to HK-2 cells [2]: significantly lower fluorescence intensity
- Pearson correlation coefficient (r) for overlap with DAPI (HK-2 cells): 0.29

Compound: CSCC[C@H](NC(=O)[C@@H]1CCCN1C(C)=O)C(=O)N[C@@H](C)C(=O)N[C@@H](CO)C(=O)N[C@@H](CC(=O)O)C(=O)N1CCC[C@H]1C(=O)N[C@@H](CC(C)C)C(=O)NCC(=O)N[C@H](C(=O)N[C@H](C(=O)N[C@@H](CCCNC(=N)N)C(=O)N1CCC[C@H]1C(=O)N[C@@H](CCCNC(=N)N)C(=O)N[C@@H](C)C(=O)N[C@@H](CCCNC(=N)N)C(=O)N[C@@H](C)C(=O)NCCCC[C@H](NC(=O)[C@H](C)NC(=O)[C@H](CCCNC(=N)N)NC(=O)[C@H](C)NC(=O)[C@H](CCCNC(=N)N)NC(=O)[C@@H]1CCCN1C(=O)[C@H](CCCNC(=N)N)NC(=O)[C@@H](NC(=O)[C@@H](NC(=O)CNC(=O)[C@H](CC(C)C)NC(=O)[C@@H]1CCCN1C(=O)[C@H](CC(=O)O)NC(=O)[C@H](CO)NC(=O)[C@H](C)NC(=O)[C@H](CCSC)NC(=O)[C@@H]1CCCN1C(C)=O)C(C)C)C(C)C)C(=O)NCCC(=O)N[C@@H](CCCCNC(=O)CCOCCOCCOCCOCCNC(=O)CCCC[C@@H]1SC[C@@H]2NC(=O)N[C@@H]21)C(N)=O)C(C)C)C(C)C [KB2-Biotin] (I: Ac-PMASDPLGVVRPRARAK[βAla]K([PEG4-Biotin])-NH2 / II: Ac-PMASDPLGVVRPRARA; amide I:17-II:C; N-terminus assumed)
- association to MDM2 (in words) (MDM2): no association
- association to 12CA5 (in words) (12CA5): no association
- selectivity of pull-down (silver stain) (recombinant mKlotho; pull-down eluents, probe 200 nM, CaSki lysate with mKlotho 0.1 μM): only significantly enriched protein
- enrichment of endogenous hKlotho from HK-2 cell lysate (endogenous hKlotho): enriched hKlotho; also recorded: significantly enriched
